The source made the active and inactive calls. No cut-off for these calls is given here.

The values below come from ChEMBL document CHEMBL1212932, “Nocapyrones A-D, gamma-pyrones from a Nocardiopsis strain isolated from the marine sponge Halichondria panicea” (2010).

One experiment relates to HepG2. The experiment is described as follows: Cytotoxicity against human HepG2 cells at 50 uM. In kind it is functional. The method in brief: (§1)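 Cells were treated with compound at 50 µM. The read-out was metabolic activity, and the value is given as the percent reduction in metabolic activity.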
In a further experiment the test system is NIH3T3. The experiment is described as follows: Cytotoxicity against mouse NIH/3T3 cells at 50 uM. In kind it is functional. A digest of the protocol:
as §1

In the next experiment the test system is Mammaliicoccus lentus. The experiment is described as follows: Antimicrobial activity against Staphylococcus lentus DSM 6672. In kind it is functional, organism-based.
Experiment [1] concerns the target Human immunodeficiency virus type 1 reverse transcriptase (Human immunodeficiency virus 1) (UniProt Q72547). The experiment is described as follows: Inhibition of HIV1 reverse transcriptase by ELISA. In general terms: An ELISA detects its analyte on a solid surface through an enzyme-linked reagent.
Another experiment has as its system Escherichia coli. The experiment is described as follows: Antimicrobial activity against Escherichia coli K-12 DSM 498. In kind it is functional, organism-based.
Experiment [2] has as its system Staphylococcus epidermidis. The experiment is described as follows: Antimicrobial activity against Staphylococcus epidermidis DSM 20044. In kind it is functional, organism-based.
A short description of experiment [3]: Inhibition of phosphodiesterase 4 by colorimetric assay.
The next experiment relates to Ralstonia solanacearum. In words: Antimicrobial activity against Ralstonia solanacearum DSM 9544. In kind it is functional, organism-based.
A further experiment concerns Pseudomonas syringae. In words: Antimicrobial activity against Pseudomonas syringae DSM 50252. Format: functional, organism-based.
Experiment [4] deals with Glycogen synthase kinase-3 beta (Homo sapiens) (UniProt P49841). In words: Inhibition of GSK3-beta.
The target in experiment [5] is T1, Tyrosine-protein phosphatase non-receptor type 1 (Homo sapiens) (UniProt P18031).
T1 sequence (whole entry): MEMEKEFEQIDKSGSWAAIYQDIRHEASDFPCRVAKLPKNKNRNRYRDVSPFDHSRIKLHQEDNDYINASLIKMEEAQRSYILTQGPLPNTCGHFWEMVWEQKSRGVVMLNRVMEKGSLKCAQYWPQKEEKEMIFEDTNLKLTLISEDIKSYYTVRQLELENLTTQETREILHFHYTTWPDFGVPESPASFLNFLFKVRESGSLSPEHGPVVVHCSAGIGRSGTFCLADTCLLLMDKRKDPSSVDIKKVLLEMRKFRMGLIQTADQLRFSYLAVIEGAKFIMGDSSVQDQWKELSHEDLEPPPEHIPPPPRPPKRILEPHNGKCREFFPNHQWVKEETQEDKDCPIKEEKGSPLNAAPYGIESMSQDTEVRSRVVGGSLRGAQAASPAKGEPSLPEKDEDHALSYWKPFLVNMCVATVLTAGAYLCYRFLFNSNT
In words: Inhibition of protein tyrosine phosphatase 1b by colorimetric assay.

A further experiment deals with Pseudomonas aeruginosa. In words: Antimicrobial activity against Pseudomonas aeruginosa DSM 50071. In kind it is functional, organism-based.
The subject of a further experiment is Cutibacterium acnes. The experiment is described as follows: Antimicrobial activity against Propionibacterium acnes DSM 1897. In kind it is functional, organism-based.
The target of experiment [6] is Acetylcholinesterase (Homo sapiens) (UniProt P22303). In words: Inhibition of acetylcholinesterase by colorimetric assay.
For another experiment, the system named is Pseudomonas fluorescens. The experiment is described as follows: Antimicrobial activity against Pseudomonas fluorescens NCIMB 10586. Format: functional, organism-based.
The subject of a further experiment is Candida albicans. The experiment is described as follows: Antimicrobial activity against Candida albicans DSM 6425. In kind it is functional, organism-based.
A further experiment has as its system Bacillus subtilis. In words: Antimicrobial activity against Bacillus subtilis DSM 347. Format: functional, organism-based.
The test system of another experiment is Erwinia amylovora. The experiment is described as follows: Antimicrobial activity against Erwinia amylovora DSM 50901. In kind it is functional, organism-based.
The next experiment relates to Xanthomonas campestris. The experiment is described as follows: Antimicrobial activity against Xanthomonas campestris DSM 2405. In kind it is functional, organism-based.

Sequence of Glycogen synthase kinase-3 beta (Homo sapiens) (P49841 whole entry, looked up): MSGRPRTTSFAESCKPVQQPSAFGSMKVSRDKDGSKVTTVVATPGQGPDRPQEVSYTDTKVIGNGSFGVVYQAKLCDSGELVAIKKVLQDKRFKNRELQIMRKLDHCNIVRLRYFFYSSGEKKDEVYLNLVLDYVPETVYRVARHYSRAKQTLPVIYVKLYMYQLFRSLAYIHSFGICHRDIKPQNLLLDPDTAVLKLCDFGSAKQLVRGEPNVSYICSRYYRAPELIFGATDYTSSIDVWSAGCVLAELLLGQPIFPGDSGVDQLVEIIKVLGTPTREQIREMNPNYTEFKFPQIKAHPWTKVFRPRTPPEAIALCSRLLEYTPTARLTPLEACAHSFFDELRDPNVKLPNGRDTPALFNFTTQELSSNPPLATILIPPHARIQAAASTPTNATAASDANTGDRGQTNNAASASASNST
Sequence of Acetylcholinesterase (Homo sapiens) (P22303 whole entry): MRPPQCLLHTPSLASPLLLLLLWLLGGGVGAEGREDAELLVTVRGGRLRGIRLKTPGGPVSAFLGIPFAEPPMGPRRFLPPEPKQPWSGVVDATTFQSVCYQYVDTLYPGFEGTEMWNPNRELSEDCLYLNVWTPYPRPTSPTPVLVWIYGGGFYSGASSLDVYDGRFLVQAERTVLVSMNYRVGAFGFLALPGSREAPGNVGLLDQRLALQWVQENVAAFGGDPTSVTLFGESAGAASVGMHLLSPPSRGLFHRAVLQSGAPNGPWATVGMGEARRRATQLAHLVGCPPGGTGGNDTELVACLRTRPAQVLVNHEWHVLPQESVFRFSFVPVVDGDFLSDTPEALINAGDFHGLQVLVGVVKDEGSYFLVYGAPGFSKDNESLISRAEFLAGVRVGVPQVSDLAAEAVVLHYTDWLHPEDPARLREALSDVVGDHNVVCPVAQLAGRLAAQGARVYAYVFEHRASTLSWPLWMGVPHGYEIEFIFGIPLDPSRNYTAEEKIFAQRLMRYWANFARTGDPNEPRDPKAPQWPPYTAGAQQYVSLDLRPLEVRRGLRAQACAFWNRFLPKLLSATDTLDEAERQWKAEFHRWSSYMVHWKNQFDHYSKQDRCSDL

For `COc1ccc(/C=c2/[nH]c(=O)/c(=C/C(C)C)[nH]c2=O)cc1`, the Activity worked out at 44% with HepG2 and 64% with NIH3T3.
Turning to `COc1oc(CCCCC(C)(C)O)c(C)c(=O)c1C`, the result (in the experiment on Mammaliicoccus lentus; in experiment [1]; with Escherichia coli; in experiment [2]; in [3]; in the experiment with Ralstonia solanacearum) was inactive. Moreover, the result (with Pseudomonas syringae; in [4]; in experiment [5]; with Pseudomonas aeruginosa; in the experiment on Cutibacterium acnes; in [6]) was inactive. Also, the outcome in the experiment with Pseudomonas fluorescens, in the experiment on Candida albicans, in the experiment with Bacillus subtilis, in the experiment on Erwinia amylovora and in the experiment with Xanthomonas campestris was inactive.
In the case of `COc1oc(CCCCC(C)C)c(C)c(=O)c1C`, the result (in the experiment with Mammaliicoccus lentus; in experiment [1]; in the experiment with Escherichia coli; in experiment [2]; in experiment [3]; with Ralstonia solanacearum) was inactive. Besides, the result (with Pseudomonas syringae; in [4]; in [5]; with Pseudomonas aeruginosa; with Cutibacterium acnes; in experiment [6]) was inactive. For the same compound, the result in the experiment on Pseudomonas fluorescens, in the experiment with Candida albicans, in the experiment on Bacillus subtilis, in the experiment on Erwinia amylovora and in the experiment with Xanthomonas campestris was inactive.
